# In PubChem BioAssay:
# Active and inactive are the calls of the source.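 How the source made its calls: active means growth inhibition above a set limit, 3 SD over mean compound inhibition, in both replicates (cut at about 43% in these data); inconclusive means above the limit in only one replicate; inactive means at or below the limit in both replicates.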
# Assay: S. cerevisiae growth inhibition in restrictive medium, OD615, pilot screen, restrictive growth control, yeast lifespan reduction project (AID 706);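 further: modified DeaD lifespan yeast strain shifted to restrictive glucose medium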
# Conditions: OD615, 48 h, at 10 µM, stronger effect = higher value
# Outline: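 System: modified S. cerevisiae. Buffer or medium: CSMM-D glucose medium. Incubation: 4 h pre-growth plus 48 h compound exposure, 30 °C. Detection: absorbance (optical density) measured at 615 nm.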
row,Structure (SMILES),growth inhibition
1,CCCOc1cccc(C(=O)Nc2cccnc2)c1,-0.66% (inactive)
2,COc1ccc(-c2n[nH]c(C)c2-c2cnn(-c3ccccc3)c2)c(O)c1,0.745% (inactive)
3,COc1ccc(OC)c(NC(=O)C2CCC(CNc3c(N4CCC(C)CC4)c(=O)c3=O)CC2)c1 (configuration not stated),-11.5% (inactive)
4,COC(=O)c1c(NC(=O)C2CC2)sc2c1CCCC2,17% (inactive)
5,CC(C)Oc1ccc(NC(=O)Oc2ccccc2)cc1,-8.55% (inactive)
6,COCCNc1oc(-c2ccccc2Cl)nc1C#N,-2.94% (inactive)
7,O=c1c2ccccc2nc(N2CCN(c3ccccc3)CC2)n1Cc1ccccc1,-8.96% (inactive)
8,CCC(Sc1nc2c(cnn2-c2ccccc2)c(=O)[nH]1)C(=O)OC (configuration not stated),-17.4% (inactive)
9,Cn1c(-n2c(CCCN3C(=O)c4ccccc4C3=O)nc3ccccc3c2=O)nc2ccccc21,2.53% (inactive)
10,CCOC(=O)C1Cn2c(nc3c(c2=O)C2(CCCC2)Cc2ccccc2-3)S1 (configuration not stated),-1.87% (inactive)
11,COC(=O)c1ccc(CSc2ccc3nnc(-c4cccc(F)c4)n3n2)o1,49% (active)
12,CCOc1ccccc1C(=O)Nc1ccc2nc(N3CCN(c4ncccn4)CC3)cc(C)c2c1,-4.81% (inactive)
13,O=C(O)CC1C(=O)NCCN1C/C=C/c1ccccc1 (configuration not stated),-16.1% (inactive)
14,CCN1CCN(CC(=O)Nc2cccc(C)c2)C(=O)C1=O,-0.21% (inactive)
15,CCCCOc1ccccc1C1NC(=O)NC(C)=C1C(=O)OCCOC (configuration not stated),-16.6% (inactive)
16,Brc1ccc(-c2nnc3ccc(N4CCN(c5ccccc5)CC4)nn23)cc1,-10.7% (inactive)

row,Structure (SMILES),growth inhibition
1,CN1CSC2=C(C#N)C(c3cccc(OCc4ccccc4)c3)CC(=O)N2C1 (configuration not stated),20.4% (inactive)
2,COc1ccccc1-n1c(CNC(=O)c2ccccc2)nnc1SCC(=O)Nc1nnc(C)s1,0.83% (inactive)
3,Cn1cccc1Cc1nnc(SCC(=O)Nc2ccc3c(c2)OCCO3)n1CCc1ccccc1,22.1% (inactive)
4,CN(Cc1ccccc1)c1oc(COc2ccccc2F)nc1C#N,-8.97% (inactive)
5,CCOC(=O)c1cc2c(=O)n3ccccc3nc2n(Cc2ccco2)c1=NC(=O)c1cccnc1,14% (inactive)
6,CCOC(=O)c1[nH]c(C)c(C(=O)N2CCOCC2)c1C,-4.17% (inactive)
7,CCCOC(=O)c1ccc(NC(=O)CCC(=O)OCC)cc1,0.845% (inactive)
8,COC(=O)CSc1nc2ccc(NC(=O)CSc3nnnn3Cc3ccccc3)cc2s1,13.8% (inactive)
9,Cc1ccc(C)c(C(=O)Nc2c(C(N)=O)oc3ccccc23)c1,-1.59% (inactive)
10,C(#Cc1ccccc1)CN1CCN(c2ccccn2)CC1,-2.65% (inactive)
11,COc1cc(OC)c(NC(=O)CS(=O)(=O)Cc2nc(-c3ccc(C)cc3)oc2C)cc1Cl,-17% (inactive)
12,COc1cccc(CSc2nc3sc(C)c(C)c3c(=O)n2Cc2ccco2)c1,2.66% (inactive)
13,Cc1noc(/C=C/NCc2cccnc2)c1S(=O)(=O)N(C)CC(=O)N1CCc2ccccc21,-7.69% (inactive)
14,O=C(CCS(=O)(=O)c1cccc2nonc12)N1CC(=O)N(CCc2ccccc2)C(=O)C1,-8.59% (inactive)
15,COc1ccc(-c2noc(-c3cc(C)cc(C)c3)n2)cc1OC,-30.9% (inactive)
16,Cc1ccc(-c2nn(-c3ccccc3)cc2C2SCC(=O)N2Cc2ccccc2)o1 (configuration not stated),-9.89% (inactive)
